The results in this text go back to ChEMBL document CHEMBL3813636, “Toward discovery of mutant EGFR inhibitors; Design, synthesis and in vitro biological evaluation of potent 4-arylamino-6-ureido and thioureido-quinazoline derivatives” (Bioorg Med Chem, 2016).

Active and inactive are the calls of the source. No cut-off for these calls is given here.

Assay [1] in a line: Cytotoxicity against human BT474 cells expressing Her2 assessed as reduction in cell viability after 72 hrs by cell titer-glo luminescence assay. It is filed as functional, cell-based. The note with it: BT-474, 72 h.
The target in assay [2] is T1, Epidermal growth factor receptor (Homo sapiens, UniProt P00533). The assay can be described thus: Inhibition of recombinant human EGFR expressed in baculovirus by fluorescence based assay.
The target of assay [3] is Receptor tyrosine-protein kinase erbB-2 (Homo sapiens, UniProt P04626). The assay can be described thus: Inhibition of His-tagged human recombinant Her2 (676 to 1255 residues) expressed in baculovirus by fluorescence based assay. The procedure, abridged:
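Her2 kinase activity was measured with an outsourced kinase-profiling service. It used a fluorescence-based coupled-enzyme format that exploits the differing sensitivity of phosphorylated and non-phosphorylated peptide substrates to proteolytic cleavage.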

Assay [4] relates to Epidermal growth factor receptor (Homo sapiens), P00533 [L858R,T790M]. The assay can be described thus: Inhibition of EGFR L858R/T790M double mutant (unknown origin) expressed in mouse BaF/3 cells assessed as cell growth inhibition at 10 uM after 72 hrs by MTS assay. The class given is cell-based. The procedure, abridged:
(§1)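 Ba/F3 cells carrying the listed double-mutant EGFR were exposed to 10 uM compound, and growth was read by MTS assay as percent growth relative to DMSO-treated cells. Experiments were repeated at least three times.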

Assay [5] in a line: Antiproliferative activity against gefitinib-resistant human PC9/GR4 cells expressing Del19/T790M double mutant assessed as cell viability after 72 hrs by cell titer-glo luminescence assay. The note with it: PC9/GR4, 72 h. The class given is functional, cell-based.
For assay [6], the target named is T1, Epidermal growth factor receptor. The conditions noted are these: PC-9, at 10 µM.
A short description of assay [7]: Antiproliferative activity against gefitinib-sensitive human PC9 cells assessed as cell viability after 72 hrs by cell titer-glo luminescence assay. The class given is functional, cell-based. The conditions noted are these: PC-9, 72 h.
Assay [8] concerns Epidermal growth factor receptor (Homo sapiens), P00533 [UNDEFINED MUTATION]. Kind of assay: Inhibition of EGFR Del19/T790M double mutant (unknown origin) expressed in mouse BaF/3 cells assessed as cell growth inhibition at 10 uM after 72 hrs by MTS assay. It is filed as cell-based. The procedure, abridged:
as §1

In assay [9] the target is T1, Epidermal growth factor receptor. The conditions noted are these: PC-9, at 10 µM. The source holds these as a separate data set.
In assay [10] the test system is Epidermal growth factor receptor (Homo sapiens), P00533 [UNDEFINED MUTATION]. The conditions noted are these: PC9/GR4, at 10 µM.
The test system is the same in assay [11]. The conditions noted are these: PC9/GR4, at 10 µM. This is another data set of the same source.
A short description of assay [12]: Potency index, ratio of gefitinib IC50 to compound IC50 for human PC9/GR4 cells expressing Del19/T790M double mutant. It is filed as functional.

Sequence of Receptor tyrosine-protein kinase erbB-2 (P04626 whole entry, the tested form may be a part): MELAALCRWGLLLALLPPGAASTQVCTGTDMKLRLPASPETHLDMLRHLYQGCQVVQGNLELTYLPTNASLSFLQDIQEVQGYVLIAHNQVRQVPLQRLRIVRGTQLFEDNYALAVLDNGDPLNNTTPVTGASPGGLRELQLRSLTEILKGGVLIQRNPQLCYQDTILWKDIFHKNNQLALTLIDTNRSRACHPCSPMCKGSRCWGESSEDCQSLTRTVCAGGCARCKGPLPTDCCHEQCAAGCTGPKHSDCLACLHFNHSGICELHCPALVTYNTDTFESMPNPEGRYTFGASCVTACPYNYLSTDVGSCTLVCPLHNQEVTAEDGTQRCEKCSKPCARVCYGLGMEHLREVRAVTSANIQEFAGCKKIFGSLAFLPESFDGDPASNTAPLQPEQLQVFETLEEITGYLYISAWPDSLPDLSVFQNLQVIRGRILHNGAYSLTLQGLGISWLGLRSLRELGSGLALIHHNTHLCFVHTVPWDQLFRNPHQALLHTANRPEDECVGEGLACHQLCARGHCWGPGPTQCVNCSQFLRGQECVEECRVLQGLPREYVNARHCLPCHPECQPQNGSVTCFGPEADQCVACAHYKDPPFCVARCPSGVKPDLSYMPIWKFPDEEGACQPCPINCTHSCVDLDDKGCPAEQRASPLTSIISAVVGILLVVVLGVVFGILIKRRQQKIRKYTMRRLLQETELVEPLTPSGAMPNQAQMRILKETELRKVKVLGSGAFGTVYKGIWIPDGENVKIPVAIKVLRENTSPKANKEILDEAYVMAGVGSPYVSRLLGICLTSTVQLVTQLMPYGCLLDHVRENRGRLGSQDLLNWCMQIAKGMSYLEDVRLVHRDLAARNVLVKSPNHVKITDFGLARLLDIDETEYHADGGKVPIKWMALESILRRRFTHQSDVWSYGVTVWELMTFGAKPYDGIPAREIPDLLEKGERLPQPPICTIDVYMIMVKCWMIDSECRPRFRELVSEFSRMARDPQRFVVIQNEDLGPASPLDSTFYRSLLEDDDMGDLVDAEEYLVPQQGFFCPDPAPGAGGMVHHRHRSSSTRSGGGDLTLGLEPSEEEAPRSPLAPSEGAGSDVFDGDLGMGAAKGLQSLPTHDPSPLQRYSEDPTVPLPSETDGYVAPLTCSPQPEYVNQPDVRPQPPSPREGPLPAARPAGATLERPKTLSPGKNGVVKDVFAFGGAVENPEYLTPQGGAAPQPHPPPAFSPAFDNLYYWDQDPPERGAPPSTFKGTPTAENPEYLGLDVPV

For `CS(=O)(=O)CCNCc1ccc(-c2ccc3ncnc(Nc4ccc(OCc5cccc(F)c5)c(Cl)c4)c3c2)o1` [LAPATINIB], the IC50 in assay [1] is 31 nM.

With `O=C(NCCN1CCCCC1)Nc1ccc2ncnc(Nc3cccc(Br)c3)c2c1`, in assay [2], the IC50 was determined as 0.772 nM.

Turning to `Fc1cccc(COc2ccc(Nc3ncnc4ccc(NC(=S)NCCN5CCOCC5)cc34)cc2Cl)c1`, the values for the IC50 in assay [2] and in assay [3] were 2.26 nM and 33.1 nM, respectively.

Turning to `Fc1ccc(Nc2ncnc3ccc(NC(=S)NCCCN4CCOCC4)cc23)cc1Cl`, in [2], the IC50 was under 0.495 nM.

Turning to `O=C(NCCN1CCOCC1)Nc1ccc2ncnc(Nc3ccc(F)c(Cl)c3)c2c1`, the half-maximal inhibitory concentration (IC50) in assay [2] stood at 2.92 nM.

`CC(=O)Nc1ccc2ncnc(Nc3ccc(OCc4cccc(F)c4)c(Cl)c3)c2c1`: the “growth inhibition (GI)” value in assay [4] and in assay [8] was “Active” each time. Further, the IC50 turned out to be 8310 nM in assay [5]; 3.96 nM in assay [2]; 662 nM in assay [7]; 32.3 nM in [3]; 57 nM in assay [1]. For the same molecule, the inhibition result in assay [6], in assay [9], in assay [10] and in assay [11] was “Active” in each case.

As to `Fc1ccc(Nc2ncnc3ccc(NC(=S)NCCN4CCCCC4)cc23)cc1Cl`, in assay [2], the half-maximal inhibitory concentration (IC50) was found to be 3.7 nM.

As for `S=C(NCCN1CCOCC1)Nc1ccc2ncnc(Nc3cccc(Br)c3)c2c1`, the IC50 in [2] worked out at 1.81 nM.

Consider `O=C(NCCN1CCCCC1)Nc1ccc2ncnc(Nc3ccc(OCc4cccc(F)c4)c(Cl)c3)c2c1`, for which the “growth inhibition (GI)” value in [4] and in assay [8] was “Active” throughout. For the same molecule, the IC50 in assay [5] turned out to be 2160 nM; in assay [7], 1580 nM; in [3] it was 19.2 nM; in [1] it was 760 nM. The inhibition entry in assay [6], in [9], in assay [10] and in assay [11] was “Active” throughout. Also, the “Ratio IC50” value in assay [12] is listed as 8.

On to `C#Cc1cccc(Nc2ncnc3ccc(NC(C)=O)cc23)c1`, for which the IC50 in assay [2] turned out to be 2.04 nM.

Turning to `O=C(NCCN1CCOCC1)Nc1ccc2ncnc(Nc3cccc(Br)c3)c2c1`, the IC50 in assay [2] is 1.43 nM.

For the molecule `Fc1cccc(COc2ccc(Nc3ncnc4ccc(NC(=S)NCCCN5CCOCC5)cc34)cc2Cl)c1`, the IC50 in [2] came out at 1.5 nM; in assay [3], 12.1 nM.

For the molecule `S=C(NCCN1CCOCC1)Nc1ccc2ncnc(Nc3ccc(Cl)cc3)c2c1`, in [2], the half-maximal inhibitory concentration (IC50) is 5.06 nM.

`C#Cc1cccc(Nc2ncnc3ccc(NC(N)=O)cc23)c1`: the concentration for half-maximal inhibition (IC50) in assay [2] was 2.22 nM.

On to `O=C(NCCN1CCCCC1)Nc1ccc2ncnc(Nc3ccc(F)c(Cl)c3)c2c1`, for which, in assay [2], the IC50 was 1.06 nM.

In the case of `Fc1cccc(COc2ccc(Nc3ncnc4ccc(NC(=S)NCCN5CCCCC5)cc34)cc2Cl)c1`, the “growth inhibition (GI)” value in assay [4] and in assay [8] was “Active” throughout. The IC50 in [5] worked out at 5700 nM; in [7], 2160 nM; in [3], 40.6 nM; in assay [1], 340 nM. Moreover, the inhibition entry in assay [6], in [9], in [10] and in [11] was “Active” throughout. Also, the “Ratio IC50” value in assay [12] stood at 3.

In the case of `S=C(NCCN1CCOCC1)Nc1ccc2ncnc(Nc3ccc(Cl)c(Cl)c3)c2c1`, the IC50 in assay [2] was determined as 9.05 nM.

In the case of `CC(=O)Nc1ccc2ncnc(Nc3ccc(F)c(Cl)c3)c2c1`, the IC50 in [5] turned out to be 12600 nM; in assay [2], 0.662 nM; in assay [7] it was 225 nM. For the same molecule, the inhibition entry in assay [6], in [9], in [10] and in [11] was “Active” each time.

For `NC(=O)Nc1ccc2ncnc(Nc3ccc(OCc4cccc(F)c4)c(Cl)c3)c2c1`, the IC50 in [2] was 2.03 nM; in assay [3] it was 26.8 nM.

With `Fc1ccc(Nc2ncnc3ccc(NC(=S)NCCN4CCOCC4)cc23)cc1Cl`, the IC50 in [2] was determined as 2.25 nM.

`NC(=O)Nc1ccc2ncnc(Nc3ccc(Br)cc3)c2c1`: the half-maximal inhibitory concentration (IC50) in [2] is 0.803 nM.

Regarding `NC(=O)Nc1ccc2ncnc(Nc3ccc(F)c(Cl)c3)c2c1`, the values for the IC50 in [5], in [2] and in assay [7] were 21700 nM, 0.854 nM and 961 nM, respectively. The inhibition entry in [6], in assay [9], in assay [10] and in [11] was “Active” throughout.
